Results on 15 compounds are retold here after ChEMBL document CHEMBL1122433, “1-(4-Aminobenzyl)-and 1-(4-aminophenyl)isoquinoline derivatives: synthesis and evaluation as potential irreversible cyclic nucleotide phosphodiesterase inhibitors” (J Med Chem, 1983).

Assay [1] deals with T1, Phosphodiesterase 1 (Rattus norvegicus) (UniProt Q63421+Q9EPR9+Q01066). As to the kind of experiment: Inhibition of Ca-dependent phosphodiesterase from rat cerebral cortex at 25 uM with 1 uM cGMP, after pre-incubation at 25 uM. The format is functional, tissue-based. Also noted: scale not given: the % may be the effect or the level left. The essentials:
(§1)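 Purified calcium-dependent enzyme from rat cerebral cortex (Sephadex G-200 fraction) preincubated with inhibitor at the stated concentration. It was then diluted 1000-fold and assayed with 1 µM cGMP by polyacrylamide-boronate gel chromatography. Assays ran either without further drug or with drug re-added at the preincubation concentration. Activity was compared with enzyme preincubated without inhibitor.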

Assay [2] addresses T2, Phosphodiesterase 1 (Rattus norvegicus, UniProt Q63421+Q9EPR9+Q01066). Put plainly: Inhibition of Ca-dependent phosphodiesterase from Rat cerebral cortex using 1 uM cAMP. The format is tissue-based. The gist of the method:
(§2)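 Calcium-dependent enzyme from female Sprague-Dawley rat (200-250 g) cerebral cortex crude extract, taken by Sephadex G-200 gel filtration. Activity measured by polyacrylamide-boronate affinity gel chromatography with 1 µM cAMP or cGMP as substrate. Time and protein adjusted to keep hydrolysis under 25%. I50 interpolated from at least five inhibition values against log inhibitor concentration (10^-7 to 10^-4 M). Triplicate assays, 3-5 experiments, mean ± standard error.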

The target of assay [3] is T2, Phosphodiesterase 1. As to the kind of experiment: Inhibition of Ca-dependent phosphodiesterase from Rat cerebral cortex using 1 uM cGMP. The format is tissue-based. The gist of the method: as §2
The target in assay [4] is T1, Phosphodiesterase 1 (Rattus norvegicus). As to the kind of experiment: Inhibition of Ca-dependent phosphodiesterase from rat cerebral cortex with 1 uM cGMP without compound, after pre-incubation with 2 or 25 uM (negative control). The format is functional, tissue-based. Also on record: scale not given: the % may be the effect or the level left. The essentials:
as §1

Assay [5] has as its target Phosphodiesterase 1 (Bos taurus, UniProt Q01061+P14100). Put plainly: Inhibitory activity against cyclic nucleotide phosphodiesterase in bovine heart carried out at 37 C with cAMP […] as substrate. Format: tissue-based. The gist of the method: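 Crude bovine heart phosphodiesterase containing protein activator and calcium. Assay used 1 µM cAMP substrate with separation of 5'-AMP on Dowex resin. Time and protein adjusted to keep hydrolysis under 25%. I50 interpolated from at least five inhibition values against log inhibitor concentration (10^-7 to 10^-4 M). Triplicate assays, 3-5 experiments, mean ± standard error.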

The target of assay [6] is T1, Phosphodiesterase 1 (Rattus norvegicus). Put plainly: Inhibition of Ca-dependent phosphodiesterase from rat cerebral cortex at 2 uM with 1 uM cGMP, after pre-incubation at 2 uM. The format is functional, tissue-based. Also on record: scale not given: the % may be the effect or the level left. The essentials: as §1

For `COc1cc2ccnc(-c3ccc(N(CCCl)CCCl)cc3)c2cc1OC`, the Activity in assay [1] was 45%; in assay [4] it was 100%. Further, the I50 was determined as 7.3 µM at Phosphodiesterase 1 [2], 15 µM at Phosphodiesterase 1 [3] and 5.2 µM at Phosphodiesterase 1 [5].
Regarding `COc1cc2ccnc(-c3ccc(NCCCl)cc3)c2cc1OC`, the I50 at Phosphodiesterase 1 [2] was found to be 2.9 µM; at Phosphodiesterase 1 [3], 12 µM; on Phosphodiesterase 1 [5], 3.5 µM. The Activity in assay [6] is 21%; in assay [4], 102%.
Turning to `COc1ccc(Cc2nccc3cc(OC)c(OC)cc23)cc1OC` [PAPAVERINE], the I50 at Phosphodiesterase 1 [2] worked out at 12 µM; on Phosphodiesterase 1 [3], 21 µM; at Phosphodiesterase 1 [5], 8.8 µM.
`COC(=O)/C=C\C(=O)Nc1ccc(Cc2nccc3cc(OC)c(OC)cc23)cc1`: the I50 on Phosphodiesterase 1 [5] was 4 µM.
As to `C=CC(=O)Nc1ccc(Cc2nccc3cc(OC)c(OC)cc23)cc1`, the I50 on Phosphodiesterase 1 [5] was determined as 10 µM.
As to `COc1cc2ccnc(-c3ccc(NC(=O)CCl)cc3)c2cc1OC`, the I50 on Phosphodiesterase 1 [2] amounted to 2.3 µM; on Phosphodiesterase 1 [3], 6.8 µM; on Phosphodiesterase 1 [5], 5 µM. The Activity in assay [6] amounted to 19%; in assay [4] it was 105%.
As for `COC(=O)/C=C/C(=O)Nc1ccc(Cc2nccc3cc(OC)c(OC)cc23)cc1`, at Phosphodiesterase 1 [5], the I50 turned out to be 8 µM.
Turning to `COc1cc2ccnc(Cc3ccc(N(CCCl)CCCl)cc3)c2cc1OC`, on Phosphodiesterase 1 [5], the I50 stood at 5.3 µM.
Take `COC(=O)/C=C/C(=O)Nc1ccc(-c2nccc3cc(OC)c(OC)cc23)cc1`: the Activity in assay [1] stood at 104%; in assay [4] it was 100%. Moreover, the I50 on Phosphodiesterase 1 [2] is 35 µM; at Phosphodiesterase 1 [3], more than 100 µM; on Phosphodiesterase 1 [5], 14 µM.
Take `COc1cc2ccnc(Cc3ccc(NCCCl)cc3)c2cc1OC`: at Phosphodiesterase 1 [5], the I50 is 4.1 µM.
The same measure, in the same setting: the same measure for `COc1cc2ccnc(Cc3ccc(N)cc3)c2cc1OC`: 7.7 µM.
Take `COC(=O)/C=C\C(=O)Nc1ccc(-c2nccc3cc(OC)c(OC)cc23)cc1`: the I50 at Phosphodiesterase 1 [2] came to 1.7 µM; on Phosphodiesterase 1 [3], 1.1 µM; on Phosphodiesterase 1 [5], 5.3 µM. For the same compound, the Activity is 14% in assay [6] and 99% in assay [4].
The matching figures for `COc1cc2ccnc(-c3ccc(N)cc3)c2cc1OC`: 3.4 µM, 2.1 µM, 7.4 µM, 16% and 103%.
`COc1cc2ccnc(Cc3ccc(NC(=O)CCl)cc3)c2cc1OC`: the I50 on Phosphodiesterase 1 [5] worked out at 3.9 µM.
As to `C=CC(=O)Nc1ccc(-c2nccc3cc(OC)c(OC)cc23)cc1`, the values for the Activity in assay [1] and in assay [4] were 50% and 103%, respectively. The I50 on Phosphodiesterase 1 [2] was found to be 10 µM; at Phosphodiesterase 1 [3] it was 30 µM; on Phosphodiesterase 1 [5], 12 µM.
